Measured values taken from publication PMC5198968 (Cancer Science, 2016).
“And” between values parts separate entries of the source, which are not always exact repeats. Equal values may be shown once. “Also recorded” adds a separate entry of the source.

Tested on: Japanese patients with advanced hepatocellular carcinoma
Test: Adverse events
Format: in vivo, human
Summary of the method: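 Oral test compound given twice daily, continuously, in 28-day cycles until progression or unacceptable AEs. Group I had mild liver impairment (Child–Pugh 5–6) and group II moderate impairment (Child–Pugh 7 or raised AST/ALT). AEs were recorded over the observation period and graded by CTCAE v3.0. The treated set was every patient receiving at least one dose, and analyses were descriptive.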

[1] = Group I (mild liver impairment), 150 mg b.i.d., n = 4
[2] = Group I (mild liver impairment), 200 mg b.i.d., n = 12
[3] = Group I (mild liver impairment), all patients, n = 16
[4] = Group I (mild liver impairment), n = 16, all grades
[5] = Group I (mild liver impairment), n = 16, grade ≥3
[6] = Group II (moderate liver impairment), 100 mg b.i.d., n = 3
[7] = Group II (moderate liver impairment), 150 mg b.i.d., n = 4
[8] = Group II (moderate liver impairment), 200 mg b.i.d., n = 7
[9] = Group II (moderate liver impairment), all patients, n = 14
[10] = Group II (moderate liver impairment), n = 14, all grades
[11] = Group II (moderate liver impairment), n = 14, grade ≥3

COC(=O)c1ccc2c(c1)NC(=O)/C2=C(\Nc1ccc(N(C)C(=O)CN2CCN(C)CC2)cc1)c1ccccc1 [nintedanib]
AEs leading to nintedanib discontinuation [1]: 0 (0.0) n (%) | AEs leading to nintedanib dose reduction [1]: 0 (0.0) n (%) | Any AE [1]: 4 (100.0) n (%) | Investigator-defined drug-related AE [1]: 3 (75.0) n (%) | Other significant AEs (leading to dose reduction or permanent discontinuation of nintedanib) [1]: 0 (0.0) n (%) | Serious AEs [1]: 0 (0.0) n (%) | Serious AEs: Fatal [1]: 0 (0.0) n (%) | Serious AEs: Immediately life-threatening [1]: 0 (0.0) n (%) | Serious AEs: Prolonged hospitalization [1]: 0 (0.0) n (%) | Serious AEs: Required hospitalization [1]: 0 (0.0) n (%) | AEs leading to nintedanib discontinuation [2]: 0 (0.0) n (%) | AEs leading to nintedanib dose reduction [2]: 5 (41.7) n (%) | Any AE [2]: 12 (100.0) n (%) | Investigator-defined drug-related AE [2]: 11 (91.7) n (%) | Other significant AEs (leading to dose reduction or permanent discontinuation of nintedanib) [2]: 5 (41.7) n (%) | Serious AEs [2]: 4 (33.3) n (%) | Serious AEs: Fatal [2]: 0 (0.0) n (%) | Serious AEs: Immediately life-threatening [2]: 0 (0.0) n (%) | Serious AEs: Prolonged hospitalization [2]: 0 (0.0) n (%) | Serious AEs: Required hospitalization [2]: 4 (33.3) n (%) | AEs leading to nintedanib discontinuation [3]: 0 (0.0) n (%) | AEs leading to nintedanib dose reduction [3]: 5 (31.3) n (%) | Any AE [3]: 16 (100.0) n (%) | Investigator-defined drug-related AE [3]: 14 (87.5) n (%) | Other significant AEs (leading to dose reduction or permanent discontinuation of nintedanib) [3]: 5 (31.3) n (%) | Serious AEs [3]: 4 (25.0) n (%) | Serious AEs: Fatal [3]: 0 (0.0) n (%) | Serious AEs: Immediately life-threatening [3]: 0 (0.0) n (%) | Serious AEs: Prolonged hospitalization [3]: 0 (0.0) n (%) | Serious AEs: Required hospitalization [3]: 4 (25.0) n (%) | Abdominal pain [4]: 4 (25.0) | Any AE [4]: 16 (100) | Ascites [4]: 1 (6.3) | Decreased appetite [4]: 6 (37.5) | Decreased platelet count [4]: 2 (12.5) | Diarrhea [4]: 8 (50.0) | Fatigue [4]: 3 (18.8) | Hyperuricemia [4]: 1 (6.3) | Hypoalbuminemia [4]: 2 (12.5) | Increased ALT [4]: 1 (6.3) | Increased AST [4]: 4 (25.0) | Increased blood bilirubin [4]: 1 (6.3) | Malaise [4]: 4 (25.0) | Malignant neoplasm progression [4]: 1 (6.3) | Nausea [4]: 7 (43.8) | Neutropenia [4]: 2 (12.5) | Pyrexia [4]: 2 (12.5) | Vomiting [4]: 6 (37.5) | Abdominal pain [5]: 0 (0.0) | Any AE [5]: 7 (43.8) | Ascites [5]: 0 (0.0) | Decreased appetite [5]: 0 (0.0) | Decreased platelet count [5]: 2 (12.5) | Diarrhea [5]: 1 (6.3) | Fatigue [5]: 1 (6.3) | Hyperuricemia [5]: 0 (0.0) | Hypoalbuminemia [5]: 0 (0.0) | Increased ALT [5]: 0 (0.0) | Increased AST [5]: 0 (0.0) | Increased blood bilirubin [5]: 0 (0.0) | Malaise [5]: 0 (0.0) | Malignant neoplasm progression [5]: 0 (0.0) | Nausea [5]: 0 (0.0) | Neutropenia [5]: 0 (0.0) | Pyrexia [5]: 0 (0.0) | Vomiting [5]: 0 (0.0) | AEs leading to nintedanib discontinuation [6]: 0 (0.0) n (%) | AEs leading to nintedanib dose reduction [6]: 1 (33.3) n (%) | Any AE [6]: 3 (100.0) n (%) | Investigator-defined drug-related AE [6]: 3 (100.0) n (%) | Other significant AEs (leading to dose reduction or permanent discontinuation of nintedanib) [6]: 1 (33.3) n (%) | Serious AEs [6]: 1 (33.3) n (%) | Serious AEs: Fatal [6]: 0 (0.0) n (%) | Serious AEs: Immediately life-threatening [6]: 0 (0.0) n (%) | Serious AEs: Prolonged hospitalization [6]: 0 (0.0) n (%) | Serious AEs: Required hospitalization [6]: 1 (33.3) n (%) | AEs leading to nintedanib discontinuation [7]: 0 (0.0) n (%) | AEs leading to nintedanib dose reduction [7]: 1 (25.0) n (%) | Any AE [7]: 4 (100.0) n (%) | Investigator-defined drug-related AE [7]: 4 (100.0) n (%) | Other significant AEs (leading to dose reduction or permanent discontinuation of nintedanib) [7]: 1 (25.0) n (%) | Serious AEs [7]: 2 (50.0) n (%) | Serious AEs: Fatal [7]: 1 (25.0) n (%) | Serious AEs: Immediately life-threatening [7]: 0 (0.0) n (%) | Serious AEs: Prolonged hospitalization [7]: 0 (0.0) n (%) | Serious AEs: Required hospitalization [7]: 2 (50.0) n (%) | AEs leading to nintedanib discontinuation [8]: 0 (0.0) n (%) | AEs leading to nintedanib dose reduction [8]: 1 (14.3) n (%) | Any AE [8]: 7 (100.0) n (%) | Investigator-defined drug-related AE [8]: 5 (71.4) n (%) | Other significant AEs (leading to dose reduction or permanent discontinuation of nintedanib) [8]: 1 (14.3) n (%) | Serious AEs [8]: 3 (42.9) n (%) | Serious AEs: Fatal [8]: 1 (14.3) n (%) | Serious AEs: Immediately life-threatening [8]: 1 (14.3) n (%) | Serious AEs: Prolonged hospitalization [8]: 1 (14.3) n (%) | Serious AEs: Required hospitalization [8]: 3 (42.9) n (%) | AEs leading to nintedanib discontinuation [9]: 0 (0.0) n (%) | AEs leading to nintedanib dose reduction [9]: 3 (21.4) n (%) | Any AE [9]: 14 (100.0) n (%) | Investigator-defined drug-related AE [9]: 12 (85.7) n (%) | Other significant AEs (leading to dose reduction or permanent discontinuation of nintedanib) [9]: 3 (21.4) n (%) | Serious AEs [9]: 6 (42.9) n (%) | Serious AEs: Fatal [9]: 2 (14.3) n (%) | Serious AEs: Immediately life-threatening [9]: 1 (7.1) n (%) | Serious AEs: Prolonged hospitalization [9]: 1 (7.1) n (%) | Serious AEs: Required hospitalization [9]: 6 (42.9) n (%) | Abdominal pain (upper abdominal pain for group II) [10]: 2 (14.3) | Any AE [10]: 14 (100) | Ascites [10]: 7 (50.0) | Decreased appetite [10]: 7 (50.0) | Decreased platelet count [10]: 1 (7.1) | Diarrhea [10]: 6 (42.9) | Fatigue [10]: 5 (35.7) | Hyperuricemia [10]: 3 (21.4) | Hypoalbuminemia [10]: 6 (42.9) | Increased ALT [10]: 4 (28.6) | Increased AST [10]: 5 (35.7) | Increased blood bilirubin [10]: 4 (28.6) | Lymphopenia [10]: 2 (14.3) | Malaise [10]: 3 (21.4) | Malignant neoplasm progression [10]: 4 (28.6) | Nausea [10]: 5 (35.7) | Neutropenia [10]: 3 (21.4) | Pyrexia [10]: 4 (28.6) | Vomiting [10]: 3 (21.4) | Abdominal pain (upper abdominal pain for group II) [11]: 0 (0.0) | Any AE [11]: 11 (78.6) | Ascites [11]: 1 (7.1) | Decreased appetite [11]: 0 (0.0) | Decreased platelet count [11]: 0 (0.0) | Diarrhea [11]: 0 (0.0) | Fatigue [11]: 0 (0.0) | Hyperuricemia [11]: 2 (14.3) | Hypoalbuminemia [11]: 1 (7.1) | Increased ALT [11]: 2 (14.3) | Increased AST [11]: 3 (21.4) | Increased blood bilirubin [11]: 0 (0.0) | Lymphopenia [11]: 2 (14.3) | Malaise [11]: 0 (0.0) | Malignant neoplasm progression [11]: 2 (14.3) | Nausea [11]: 0 (0.0) | Neutropenia [11]: 2 (14.3) | Pyrexia [11]: 0 (0.0) | Vomiting [11]: 0 (0.0) | Discontinuation of nintedanib due to AEs (both groups): No patients discontinued nintedanib due to adverse events; also recorded: No patients discontinued nintedanib due to AEs | Drug-related fatal AEs (both groups): No drug‐related fatal AEs were reported | Hypertension at grade ≥3 (both groups): not reported by any patients | Ascites, any grade (group I): 6.3% | Bleeding, incidence (group I): 12.5% | Decreased appetite, any grade (group I): 37.5% | Diarrhea, any grade (group I): 50.0% | Fatigue, any grade (group I): 18.8% | Hand-foot skin reaction (group I): one patient in group I | Hypertension, incidence (group I): 12.5% | Hypoalbuminemia, any grade (group I): 12.5% | Increased AST, any grade (group I): 25.0% | Nausea, any grade (group I): 43.8% | Serious AEs considered drug-related by the investigator (group I): grade 3 immune thrombocytopenic purpura and grade 3 hyponatremia | Thromboembolic events at grade ≥3 (group I): no patients in group I | Thromboembolic events, incidence (group I): 0.0% | Vomiting, any grade (group I): 37.5% | Patients with dose reduction of nintedanib due to AEs (group I (five patients, all on 200 mg)): 31% and 31.3% | Patients with serious AEs (all requiring hospitalization) (group I (four patients)): 25.0% | Patients with adverse events at grade ≥3 (group I (seven patients)): 43.8% | Ascites, any grade (group II): 50.0% | Bleeding at grade ≥3 (group II): no patients in group II | Bleeding, incidence (group II): 14.3% | Decreased appetite, any grade (group II): 50.0% | Diarrhea, any grade (group II): 42.9% | Fatigue, any grade (group II): 35.7% | Hand-foot skin reaction (group II): no patients in group II | Hypertension, incidence (group II): 21.4% | Hypoalbuminemia, any grade (group II): 42.9% | Increased AST, any grade (group II): 35.7% | Nausea, any grade (group II): 35.7% | Serious AEs considered drug-related by the investigator (group II): grade 2 gastroenteritis, grade 3 drug‐induced liver injury, and grade 2 pyrexia | Thromboembolic events, incidence (group II): 7.1% | Vomiting, any grade (group II): 21.4% | Patients with adverse events at grade ≥3 (group II (11 patients)): 78.6% | Thromboembolic events at grade ≥3 (group II (one patient)): 7.1% | Patients with serious AEs (all requiring hospitalization) (group II (six patients)): 42.9% | Patients with dose reduction of nintedanib due to AEs (group II (three patients, one from each dose)): 21% and 21.4%
